Ecoli WT expand: blocks growth of wild type E. coli BW25113; OD600 absorbance; growth inhibition, % at 100 µM; 98,000 compounds, 0.15% hits;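 active = growth inhibition above about 50% at one test dose, limit read from the data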;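 note: growth measured after 20 h incubation at 37 °C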
CYP2C9 inhib: inhibitors of human CYP2C9; P11712; CYP2C9 Supersomes, luciferin-H conversion, luminescence; inhibition, % at 5 µM; 96,000 compounds, 20% hits; AID 777;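 active = blocking of liver enzyme CYP2C9 beyond about 50% at 5 µM, limit read from the data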
Target sequence (P11712 whole entry, looked up): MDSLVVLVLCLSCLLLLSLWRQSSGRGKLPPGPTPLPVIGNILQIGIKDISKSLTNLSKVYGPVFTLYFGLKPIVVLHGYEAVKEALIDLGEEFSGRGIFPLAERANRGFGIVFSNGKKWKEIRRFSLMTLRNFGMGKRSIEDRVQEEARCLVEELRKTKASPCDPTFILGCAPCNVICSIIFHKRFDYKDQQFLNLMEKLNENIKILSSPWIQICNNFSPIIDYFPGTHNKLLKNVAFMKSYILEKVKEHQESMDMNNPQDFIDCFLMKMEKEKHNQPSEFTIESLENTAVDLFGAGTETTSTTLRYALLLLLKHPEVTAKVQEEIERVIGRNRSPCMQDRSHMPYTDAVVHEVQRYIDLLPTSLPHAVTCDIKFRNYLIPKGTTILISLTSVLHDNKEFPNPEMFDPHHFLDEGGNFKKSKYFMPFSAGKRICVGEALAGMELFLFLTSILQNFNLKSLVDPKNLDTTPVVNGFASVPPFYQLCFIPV
tolC growth inh: growth inhibitors of E. coli BW25113 tolC mutant | AID 573 | growth inhibition, % at 10 µM (by protocol) | 65,000 compounds, 2.2% hits | OD615;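 active = growth inhibition at or above a cutoff equal to the mean over every tested compound plus 3 SD, cut at about 60% in these data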;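 note: growth measured after 20 h incubation at 37 °C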
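Test system: E. coli BW25113 ΔtolC::kan bacteria | Medium: Kanamycin-containing LB broth (50 µg/mL) | Dosing: One dose of 10 µM final | Times: 20 h incubation with compound, 37 °C | Detection: Optical density read at 615 nm | Read-out basis: Percent growth inhibition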
CYP2C19 inh: human CYP2C19 inhibition. inhibition, % at 5 µM. 96,000 compounds, 21% hits. CYP2C19 Supersomes, luciferin-H EGE luminescence, 30 min. P33261. AID 778;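 active = CYP2C19 inhibition above a set limit at 5 µM in the primary screen, cut at about 50% in these data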;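 note: plate controls were negative control wells for no effect and 2.5 mM tranylcypromine positive control for full effect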
CYP2C19 activ: activators of human cytochrome P450 2C19 | recombinant CYP2C19, luciferin-H EGE luminescence; active compounds read high; 0 = fully inhibited enzyme, 1 = untreated enzyme | activation factor at 5 µM | 96,000 tested, under 10 active;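 active = activation factor of at least 2 at 5 µM in the primary screen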;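 note: 0 = wells with 2.5 mM tranylcypromine and 1 = vehicle-only wells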
CYP2C9 activ: increases human cytochrome P450 2C9 activity. AID 1024. recombinant CYP2C9, luciferin-H conversion, luminescence; active compounds read high; factor 1 = untreated enzyme, 0 = blocked. P11712. activation factor at 5 µM. 96,000 compounds, 1.4% hits;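 active = activation factor of 2 or more for CYP2C9 at a 5 µM dose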;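 note: 0 = sulfaphenazole-blocked wells and 1 = vehicle-only wells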
* hit, by the source's call; . = not tested or not shown. Sampled rows, rich in hits. Any-hit rate of the full collection: about 29%.

SMILES | Ecoli WT expand | CYP2C9 inhib | tolC growth inh | CYP2C19 inh | CYP2C19 activ | CYP2C9 activ
CC(C)CNC(=O)COC(=O)c1ccc(Cl)c(S(N)(=O)=O)c1 | 10 | -8 | . | 0 | 1 | 1.1
CCOC(=O)c1c(C)c(C(=O)NCC2CCCO2)c(C)n1C (stereo unspecified) | 6 | -65 | -8 | 7 | 0.9 | 1.6
CSc1ccc(C2Nc3ccccc3-c3cc(C)nn32)cc1 (stereo unspecified) | -7 | 38 | -5 | 50* | 0.5 | 0.6
CCc1cccc(CC)c1NC(=O)CSc1nnc(C(C)C)n1CC | -23 | -14 | -9 | 1 | 1 | 1.1
CC(C)(C)Cc1nc2ccccc2n1CCc1ccccc1 | 3 | 20 | . | 85* | 0.2 | 0.8
COc1ccc(C(O)C(CC(=O)NCCCOC(C)C)C(=O)NCCCOC(C)C)cc1OC (stereo unspecified) | . | . | -25 | . | . | .
CC1Cc2ccccc2N1C(=O)CN1CCC(n2nnc3cc(C(F)(F)F)ccc32)CC1 (stereo unspecified) | 3 | 44 | . | 50* | 0.5 | 0.6
Cc1ccc(CN2C(=O)C3CCCN3c3ccc(S(=O)(=O)N4CCOCC4)cc32)cc1 (stereo unspecified) | 1 | 43 | . | 10 | 0.9 | 0.6
CCCCOc1ccccc1C1NC(=O)NC(C)=C1C(=O)OCc1ccco1 (stereo unspecified) | -9 | 73* | 28 | 61* | 0.4 | 0.3
Nc1nnc(SCc2ccccc2Cl)s1 | 8 | -7 | 13 | 68* | 0.3 | 1.1
CCn1c(SCc2nc(-c3cccs3)no2)nnc1-c1c[nH]c2ccccc12 | 1 | 57* | 35 | 15 | 0.9 | 0.4
O=C(NCc1cccnc1)c1ccc(=O)oc1 | -3 | -3 | 5 | -11 | 1.1 | 1
O=C(c1cnn(-c2ccccc2)c1-n1cccc1)N1CCN(C2CCCCC2)CC1 | . | . | -4 | . | . | .
COc1ccc(CNC(=O)CN2C(=O)C3CCCN3c3ncc(Cl)cc32)cc1 (stereo unspecified) | 2 | 52* | . | 82* | 0.2 | 0.5
Cc1cc(Nc2nc3ccccc3nc2Cl)n(-c2ccccc2C)n1 | -22 | 49 | . | 89* | 0.1 | 0.5
CCCNC(=O)Cn1cnc2sc(C(=O)N3CCN(CCC)CC3)c(C)c2c1=O | 2 | 6 | -15 | 0 | 1 | 0.9
CCCOc1ccc(/C=C/C(=O)Nc2ccc([N+](=O)[O-])cc2C)cc1 | -17 | 16 | . | 4 | 1 | 0.8
COc1cccc(C2=NO[C@@H]3C(=O)N(Cc4ccccc4)C(=O)[C@H]23)c1OC | 2 | 88* | -15 | 97* | 0 | 0.1
N#CCN1CCN(CC(=O)Nc2ccc(OCc3ccccc3)cc2)CC1 | 11 | 44 | . | 22 | 0.8 | 0.6
COc1ccc(-c2noc(CSc3nc4ccccc4c(=O)n3-c3ccccc3)n2)cc1 | -8 | 32 | 14 | 9 | 0.9 | 0.7
CCOc1cccc2cc(-c3nnc(-c4ccccc4)o3)c(=O)oc12 | . | . | -19 | . | . | .
Cc1sc2ncnc(NCC(C)(C)N3CCOCC3)c2c1C | 3 | 4 | . | 22 | 0.8 | 1
O=C(CN1C(=O)c2ccccc2S1(=O)=O)Nc1ccc(S(=O)(=O)N2CCCC2)cc1 | -4 | 92* | 0 | 42 | 0.6 | 0.1
CCn1c2ccccc2c2cc(NC(=O)CSc3nnc(-c4ccc(OC)c(OC)c4)n3N)ccc21 | 8 | 6 | . | 40 | 0.6 | 0.9
O=C(C(NS(=O)(=O)c1cccs1)c1ccccc1)N1CCN(c2ccccc2F)CC1 (stereo unspecified) | -7 | 56* | . | 69* | 0.3 | 0.4
SMILES | Ecoli WT expand | CYP2C9 inhib | tolC growth inh | CYP2C19 inh | CYP2C19 activ | CYP2C9 activ
Cc1cccn2c(=O)c3cc(C(=O)NCCCN4CCCC4=O)n(C)c3nc12 | 2 | 32 | 25 | 51* | 0.5 | 0.7
COc1ccc(Cl)cc1N1C(=O)C2CCCN2C1c1ccc(F)cc1 (stereo unspecified) | 2 | -98 | -5 | 49 | 0.5 | 2*
Cc1[nH]c(=S)n(CC2CCCO2)c1C (stereo unspecified) | 2 | . | 11 | . | . | .
O=C(COC(=O)c1ccccc1S(=O)(=O)N1CCCCC1)NCC(F)(F)F | -6 | 70* | -29 | 32 | 0.7 | 0.3
CCN=c1scc(-c2ccco2)n1/N=C/c1ccc(O)cc1 | 5 | -11 | . | 10 | 0.9 | 1.1
Cc1ccc(NC(=O)c2ccccc2)cc1OC(=O)c1ccccc1 | 0 | 21 | . | 33 | 0.7 | 0.8
COc1cc(-n2c(=O)c3ccccc3n(Cc3ccccc3)c2=O)cc(OC)c1OC | -3 | -19 | . | 62* | 0.4 | 1.2
CCOC(=O)N1CC=C2C(C#N)=C(N)C(C#N)(C#N)[C@H](c3ccc(OC(C)C)c(OCC)c3)[C@H]2C1 | -10 | 74* | -5 | 39 | 0.6 | 0.3
O/N=C1/CCCSc2ccccc21 | 5 | -2 | 8 | -8 | 1.1 | 1
O=c1[nH]c2c(s1)C=Nc1ccccc1N2 | 0 | -14 | -17 | -13 | 1.1 | 1.1
CC(C)(C)c1csc(N(CCC#N)CCC#N)n1 | 2 | 56* | 14 | 54* | 0.5 | 0.4
O=C(Nc1cc(Cl)ccc1O)c1snnc1-c1ccccc1 | -2 | 83* | . | 52* | 0.5 | 0.2
COc1ccc(OCC(O)CNc2ccc(Br)cc2)cc1 (stereo unspecified) | 31 | 90* | 73* | 97* | 0 | 0.1
COc1cccc(OCCOc2ccccc2OC(C)C)c1 | -1 | 22 | . | 90* | 0.1 | 0.8
CC1=C([N+](=O)[O-])C(c2cccc(Br)c2)C2=C(N1)c1ccccc1C2=O (stereo unspecified) | -3 | 98* | . | 88* | 0.1 | 0
CS(=O)(=O)N(CC(=O)Nc1ccccc1C(=O)NCc1ccco1)c1ccc2c(c1)OCCO2 | -7 | 91* | . | 37 | 0.6 | 0.1
COc1ccc2nc(NC(=O)CN(C)S(=O)(=O)c3cccs3)sc2c1 | -6 | 62* | . | 80* | 0.2 | 0.4
CCOC(=O)C1CCCN(C(=O)c2sc3nc(-c4ccccc4)cn3c2C)C1 (stereo unspecified) | . | 56* | 7 | 59* | 0.4 | 0.4
N#Cc1cnn(CC2CCCCC2)c1N | 9 | 29 | -8 | 48 | 0.5 | 0.7
Cn1c(=O)c2c(nc(NCCCN3CCOCC3)n2Cc2ccc(Cl)c(Cl)c2)n(C)c1=O | . | . | -5 | . | . | .
CC(/C=C/c1ccc2c(c1)OCO2)=N\NC(=O)c1cccc([N+](=O)[O-])c1 | -2 | 9 | . | 0 | 1 | 0.9
COc1ccc(CC(=O)NCc2ccco2)cc1OC | -2 | -10 | . | 43 | 0.6 | 1.1
Nc1nc(SCC(=O)NC2CCCC2)[nH]c(=O)c1-c1ccccc1 | 4 | 17 | . | 29 | 0.7 | 0.8
C=CCOC(=O)C1C(=O)CC(C)(O)C(C(=O)OCC=C)C1c1ccc(OC)cc1 (stereo unspecified) | 1 | 20 | -3 | 52* | 0.5 | 0.8
CCOC(=O)c1sc(N)c(C#N)c1CSc1nc2ccc(OCC)cc2[nH]1 | -5 | 97* | 14 | 93* | 0.1 | 0
